Results taken from ChEMBL document CHEMBL4425122, “Discovery of 1-(1H-Pyrazolo[4,3-c]pyridin-6-yl)urea Inhibitors of Extracellular Signal-Regulated Kinase (ERK) for the Treatment of Cancers” (J Med Chem, 2016).

Legend:
[1] = biological target: Mitogen-activated protein kinase 1 (Homo sapiens, UniProt P28482); assay: Inhibition of human ERK2 preincubated for 15 mins followed by addition of IMAP peptide substrate and ATP measured after 60 mins by IMAP-FP assay
In short: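 Final: 0.5 nM hERK2, 900 nM unlabeled + 80 nM labeled peptide, 30 µM ATP; 60 min, quenched with IMAP beads in binding buffer with 24 mM NaCl, read by fluorescence polarization after 60 min.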

[2] = Inhibition of ERK in human A375SM cells harboring BRAF V600E mutant assessed as inhibition of RSK phosphorylation measured after 4 hrs by mesoscale electrochemiluminescent sandwich assay; assay type: cell-based; details: A375-SM
In short: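 A375SM (BRAF V600E melanoma) cells, 10,000 per well, treated 4 h; lysed 20 min at 4 °C in Tris/NaCl/EGTA/EDTA/Triton/NaF buffer with protease and phosphatase inhibitors. Lysate captured with biotin anti-RSK1 on streptavidin MSD plate, detected with SULFO-TAG anti-pRSK (pThr359/Ser363) overnight at 4 °C; electrochemiluminescence read. IC50 from 11-point titration.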

[3] = Inhibition of ERK human A375 cells assessed as inhibition of RSK phosphorylation measured after 4 hrs by mesoscale electrochemiluminescent sandwich assay; details: A-375, 4 h
[4] = biological target: Mitogen-activated protein kinase 1 (Mus musculus, UniProt P63085); assay: Inhibition of mouse ERK2 preincubated for 15 mins followed by addition of IMAP peptide substrate and ATP measured after 60 mins by IMAP-FP assay
Cytochrome P450 3A4 = Cytochrome P450 3A4 (Homo sapiens, UniProt P08684); assay: Inhibition of CYP3A4 (unknown origin); assay type: ADME
[5] = biological target: Voltage-gated inwardly rectifying potassium channel KCNH2 (Homo sapiens, UniProt Q12809); assay: Inhibition of human ERG
Homo sapiens [6] = organism: Homo sapiens; assay: Selectivity ratio, ratio of IC50 for human ERK2 to IC50 for RAF1 (unknown origin)
Homo sapiens [7] = organism: Homo sapiens; assay: Selectivity ratio, ratio of IC50 for human ERK2 to IC50 for BRAF (unknown origin)
Homo sapiens [8] = organism: Homo sapiens; assay: Selectivity ratio, ratio of IC50 for human ERK2 to IC50 for COT (unknown origin)
Homo sapiens [9] = organism: Homo sapiens; assay: Selectivity ratio, ratio of IC50 for human ERK2 to IC50 for MEK1 (unknown origin)

Chain of Mitogen-activated protein kinase 1 (Homo sapiens, UniProt P28482) (P28482 whole entry): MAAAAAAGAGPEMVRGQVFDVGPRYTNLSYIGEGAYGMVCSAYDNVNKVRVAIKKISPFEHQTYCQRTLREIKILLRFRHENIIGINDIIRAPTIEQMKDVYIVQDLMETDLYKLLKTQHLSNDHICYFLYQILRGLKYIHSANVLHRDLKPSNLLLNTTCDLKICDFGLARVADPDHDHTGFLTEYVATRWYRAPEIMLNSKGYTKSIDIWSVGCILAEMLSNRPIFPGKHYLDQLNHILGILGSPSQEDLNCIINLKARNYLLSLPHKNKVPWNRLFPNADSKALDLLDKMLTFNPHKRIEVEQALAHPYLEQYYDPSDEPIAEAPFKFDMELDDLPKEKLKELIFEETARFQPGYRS
Chain of Mitogen-activated protein kinase 1 (Mus musculus, UniProt P63085) (P63085 whole entry): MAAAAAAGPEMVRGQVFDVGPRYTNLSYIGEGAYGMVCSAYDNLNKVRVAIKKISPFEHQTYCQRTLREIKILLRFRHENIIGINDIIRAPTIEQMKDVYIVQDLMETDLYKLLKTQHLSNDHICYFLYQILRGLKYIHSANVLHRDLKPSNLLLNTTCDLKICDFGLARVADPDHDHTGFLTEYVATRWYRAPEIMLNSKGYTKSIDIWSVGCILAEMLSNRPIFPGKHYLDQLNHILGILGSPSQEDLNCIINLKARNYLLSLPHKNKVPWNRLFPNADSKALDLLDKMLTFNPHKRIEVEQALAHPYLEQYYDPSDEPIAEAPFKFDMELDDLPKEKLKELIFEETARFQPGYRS
Chain of Voltage-gated inwardly rectifying potassium channel KCNH2 (Q12809 whole entry): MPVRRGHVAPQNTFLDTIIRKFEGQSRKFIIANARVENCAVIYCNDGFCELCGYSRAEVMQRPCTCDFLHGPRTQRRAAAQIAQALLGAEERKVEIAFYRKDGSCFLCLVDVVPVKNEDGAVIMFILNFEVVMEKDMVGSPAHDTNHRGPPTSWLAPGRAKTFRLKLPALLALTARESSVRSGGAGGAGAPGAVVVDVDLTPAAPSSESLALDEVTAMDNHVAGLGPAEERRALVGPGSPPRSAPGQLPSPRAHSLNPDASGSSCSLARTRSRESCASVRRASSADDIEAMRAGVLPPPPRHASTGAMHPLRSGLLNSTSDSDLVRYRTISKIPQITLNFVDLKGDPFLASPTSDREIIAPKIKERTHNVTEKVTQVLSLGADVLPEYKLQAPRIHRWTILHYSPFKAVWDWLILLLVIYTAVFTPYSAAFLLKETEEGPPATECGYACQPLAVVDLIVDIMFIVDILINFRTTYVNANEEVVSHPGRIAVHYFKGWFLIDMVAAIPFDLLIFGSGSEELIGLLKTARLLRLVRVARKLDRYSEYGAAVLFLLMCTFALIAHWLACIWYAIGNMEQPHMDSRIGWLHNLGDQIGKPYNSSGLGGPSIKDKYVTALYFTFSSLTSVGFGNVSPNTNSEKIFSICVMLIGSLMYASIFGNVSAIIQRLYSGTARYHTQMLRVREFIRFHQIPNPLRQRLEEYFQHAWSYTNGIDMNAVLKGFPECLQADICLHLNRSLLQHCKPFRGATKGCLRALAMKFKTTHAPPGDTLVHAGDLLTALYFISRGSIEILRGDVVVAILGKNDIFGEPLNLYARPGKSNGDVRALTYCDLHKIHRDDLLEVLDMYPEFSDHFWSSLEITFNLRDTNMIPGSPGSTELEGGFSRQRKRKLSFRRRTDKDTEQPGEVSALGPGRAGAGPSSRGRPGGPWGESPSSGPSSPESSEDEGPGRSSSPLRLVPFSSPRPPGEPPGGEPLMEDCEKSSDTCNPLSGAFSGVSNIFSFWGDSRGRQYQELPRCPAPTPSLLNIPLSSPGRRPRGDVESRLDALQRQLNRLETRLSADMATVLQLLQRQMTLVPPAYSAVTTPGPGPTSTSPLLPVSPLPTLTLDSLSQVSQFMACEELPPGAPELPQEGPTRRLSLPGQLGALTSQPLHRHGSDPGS
Chain of Cytochrome P450 3A4 (P08684 whole entry): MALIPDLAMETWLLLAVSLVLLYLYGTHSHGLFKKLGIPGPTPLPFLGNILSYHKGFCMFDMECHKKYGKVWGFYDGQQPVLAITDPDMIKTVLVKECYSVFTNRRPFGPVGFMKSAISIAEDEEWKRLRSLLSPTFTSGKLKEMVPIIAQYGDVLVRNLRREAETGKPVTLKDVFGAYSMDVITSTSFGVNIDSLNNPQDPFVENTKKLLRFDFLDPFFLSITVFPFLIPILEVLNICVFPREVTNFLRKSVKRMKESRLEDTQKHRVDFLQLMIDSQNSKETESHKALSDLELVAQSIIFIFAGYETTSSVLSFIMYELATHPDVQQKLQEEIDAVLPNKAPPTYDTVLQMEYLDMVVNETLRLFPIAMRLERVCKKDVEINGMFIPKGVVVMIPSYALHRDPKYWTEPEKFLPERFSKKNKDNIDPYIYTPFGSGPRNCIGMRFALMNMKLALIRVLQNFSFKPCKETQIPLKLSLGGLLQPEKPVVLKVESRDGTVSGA

| IC50 [1] [µM] | IC50 [2] [µM] | Structure (SMILES) | further results |
| --- | --- | --- | --- |
| 0.005 | 0.75 | Cc1cc(-c2n[nH]c3cc(NC(=O)NC4CCc5ccccc54)ncc23)ccn1 (centres undefined) |  |
|  | 0.55 | C[C@@H](NC(=O)Nc1cc2[nH]nc(C3CC3)c2cn1)c1ccccc1 |  |
| 2.4 |  | Cc1cc(-c2n[nH]c3cc(NS(=O)(=O)NCc4ccccc4)ncc23)ccn1 |  |
|  |  | Cc1cc(-c2n[nH]c3cc(NC(=O)N[C@@H](C)c4ccccc4)ncc23)ccn1 | IC50 [3]: 1.8 µM |
| 0.004 | 0.81 | C[C@@H](NC(=O)Nc1cc2[nH]nc(C3CCCC3)c2cn1)c1ccccc1 |  |
| 0.0009 | 0.81 | Cc1cc(-c2n[nH]c3cc(NC(=O)N[C@H](C)c4ccccc4)ncc23)cnn1 |  |
| 0.0009 | 0.3 | COc1cc(-c2n[nH]c3cc(NC(=O)N[C@H](C)c4ccccc4)ncc23)ccn1 |  |
|  |  | Cc1cc(-c2n[nH]c3cc(NC(=O)OCc4ccccc4)ncc23)ccn1 | IC50 [4]: > 3 µM |
|  |  | Cc1cc(-c2n[nH]c3cc(NC(=O)OCc4ccccc4)ccc23)ccn1 | IC50 [4]: > 3 µM |
| 0.0003 | 0.13 | Cc1cc(-c2n[nH]c3cc(NC(=O)N[C@H](C)c4ccccc4)ncc23)cc(C)n1 | IC50 (Cytochrome P450 3A4): 0.78 µM; IC50 [5]: > 20 µM |
| 0.0009 | 0.22 | Cc1cc(-c2n[nH]c3cc(NC(=O)NCc4ccccc4)ncc23)ccn1 | Ratio IC50 (Homo sapiens [6]): < 100; Ratio IC50 (Homo sapiens [7]): < 100; Ratio IC50 (Homo sapiens [8]): < 100; Ratio IC50 (Homo sapiens [9]): < 100; IC50 [4]: 0.0002 µM |
